WT yeast gro inh: growth inhibition of WT yeast, mitochondrial fusion screen | mitochondrial fusion phenotypic screen, WT strain | inhibition, % at 10 µM | 190,000 compounds, 2.1% hits; in the data active = inhibition above about 58%; tested in S. cerevisiae
EBV gp42 inh: blocks Epstein-Barr virus glycoprotein 42 binding; Q1HVG2; Fluorescence polarization binding assay, mP read-out; inhibition, % (tested at 21.74 µM); 220,000 compounds, 0.42% hits; in the data active = inhibition above about 50%
Target sequence (Q1HVG2 whole entry, looked up): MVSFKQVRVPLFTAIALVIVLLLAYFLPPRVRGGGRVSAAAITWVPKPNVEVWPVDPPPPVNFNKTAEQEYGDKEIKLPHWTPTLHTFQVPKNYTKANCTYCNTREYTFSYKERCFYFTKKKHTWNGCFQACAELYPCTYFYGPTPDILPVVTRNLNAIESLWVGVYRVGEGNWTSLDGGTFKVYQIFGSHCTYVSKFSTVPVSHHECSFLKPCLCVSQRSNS
CHOP inhibitor: CHOP inhibition in unfolded protein response; CHO-K1 CHOP-promoter luciferase, tunicamycin-induced, 15-18 h; inhibition, % at 10 µM; 220,000 compounds, 3.8% hits; AID 2732;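 active = compounds that reduced the stress-induced luciferase reporter signal by more than about 70% of percent inhibition, limit read from the data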;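 note: 0% = tunicamycin plus vehicle and 100% = wells without tunicamycin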
GRIN3A LBD mod: modulates the human NR3A ligand-binding domain | 340,000 compounds, 2.5% hits | NR3A LBD differential scanning fluorimetry, Tm shift; 0% = protein alone, 100% = glycine-bound protein | AID 1259313 | Tm shift relative to glycine control, % at 25 µM;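 active = melting temperature shift of at least 10% of the positive control shift, at one fixed dose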
MPTP inh: blocks calcium-induced mitochondrial swelling | isolated mouse mitochondria, Ca2+ swelling absorbance, 30 min | inhibition, % at 10 µM | 360,000 compounds, 1.4% hits;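 active = inhibition of 50% or more, scaled per plate between neutral and stimulator controls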;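 note: 0% = DMSO wells given calcium and 100% = 1 mM EGTA wells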
TbMetRS inhib: Trypanosoma brucei MetRS inhibition; 360,000 compounds, 0.4% hits; AID 624268; inhibition, % at 11.9 µM; purified T. brucei MetRS, ATP depletion, Kinase-Glo luminescence;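 active = inhibition above a per-plate cutoff of the control wells' mean inhibition plus 3 SD, cut at about 5.5% in these data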;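 note: 0% = DMSO wells median and 100% = median of wells with control inhibitor compound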
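Dosing: 11.9 µM compound single dose, 0.9% DMSO; Assay system: purified T. brucei MetRS enzyme; Measured by: Kinase-Glo luciferase luminescence reporting remaining unconsumed ATP; Schedule: 15 min plus 2 h at 25 °C.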
* marks the source's active call; other numbers are inactive results; / = not tested or not shown. Shown are actives, neighbours in structure and some others; about 6.4% of the full set was active somewhere.

SMILES	WT yeast gro inh	EBV gp42 inh	CHOP inhibitor	GRIN3A LBD mod	MPTP inh	TbMetRS inhib
O=C(Nc1cc(C(F)(F)F)ccc1Cl)C(NCc1ccccc1)c1ccccc1 (stereo not given)	31	-13	33	18*	3	0
CCOC(=O)c1c(NC(=O)C2C3CCC(O3)C2C(=O)O)sc2c1CCC(CC)C2 (stereo not given)	-10	14	-12	0	-1	0
CCOCCCNC(=O)c1ccc(Cn2c(=S)[nH]c3c([nH]c4ccc(OC)cc43)c2=O)cc1	-1	-12	-7	2	-1	-1
Cc1cc(C)c(S(N)(=O)=O)c(C)c1-n1cnnn1	7	-7	-3	0	-3	0
OC(CNCc1ccccn1)c1ccccc1 (stereo not given)	-12	-9	-5	2	0	0
CC(C)Sc1ncnc2c1oc1ccccc12	23	-10	75*	0	3	-1
OC(CN(c1ccccc1)c1ccccc1)Cn1cnc2ccccc21 (stereo not given)	38	13	92*	-25	-1	-1
CCN(CC)C(=O)c1cc([N+](=O)[O-])cc2c1-c1ccc([N+](=O)[O-])cc1C2=C(C#N)C#N	/	-12	-51	-2	12	0
Cc1cc(NS(=O)(=O)c2ccc(NC(=S)NC(=O)c3ccc(F)cc3)cc2)no1	-12	-7	-1	14*	-3	0
CCOc1ccc(-c2cc(CCCC(=O)NCc3cccnc3)no2)cc1	15	-11	80*	0	-1	-1
Cc1nnc(SCC(=O)Nc2cc(-c3cc(C)c(C)cc3C)nn2-c2ccccc2)s1	63*	-8	42	-3	6	-1
C[C@H]1CC[C@H]2C(=O)N3[C@H](c4ccccc4Br)[C@@H](C)CC[C@H]3C(=O)N2[C@@H]1c1ccccc1Br	70*	-16	85*	/	/	/
CC(OC(=O)c1ccccc1Nc1ccc(SC(F)F)cc1)C(N)=O (stereo not given)	81*	7	59	5	19	0
O=C(N/N=C/c1cn(-c2ccccc2)nc1-c1cccs1)c1ccncc1	4	-1	1	-28	2	-1
COc1ccc(/C=C(\C#N)C(=O)NCC2CCCO2)cc1OC (stereo not given)	-10	-21	1	-1	-1	1
CC(C)C[C@H](NC(=O)Nc1ccc(Oc2ccccc2)cc1)C(=O)O	-10	-16	-5	3	10	1
COc1ccc(Cl)cc1NC(=S)Nc1cccc(C)c1	11	6	-9	-6	-5	-2
COc1ccc(C(=O)/C=C/Nc2cc(C)on2)c(OC)c1	25	-9	-6	31*	1	1
Cc1ccc(NC(=S)NCCc2c[nH]c3ccccc23)c(C)c1	/	-6	-1	12*	2	-1
CC(C)(CO)NCc1cccc(OCc2ccc(Cl)cc2)c1	12	4	-13	-1	0	-1
O=C(N/N=C/c1ccc(F)cc1)c1sccc1OCc1ccc(F)cc1	5	8	-25	1	-2	-1
COc1ccc(OC(C)C(=O)Nc2ccccc2F)cc1 (stereo not given)	-5	-3	8	-1	0	0
CCOc1ccc(/C=C2\SC(=S)N(CCC(=O)O)C2=O)cc1	/	-5	84*	4	4	-1
CCOc1ccc(-n2c(=O)c3sccc3n(CC(=O)NCc3ccco3)c2=O)cc1	-17	-28	-3	1	0	-1
O=C(NCc1cccs1)c1cc2c(s1)CS(=O)(=O)C2	-15	-16	9	15*	2	0
SMILES	WT yeast gro inh	EBV gp42 inh	CHOP inhibitor	GRIN3A LBD mod	MPTP inh	TbMetRS inhib
c1ccc(-c2cn3nc4c(nc3n2)CCCC4)cc1	8	63*	64	0	-2	-1
COc1ccccc1NC(=S)NC1CC2CCC1C2 (stereo not given)	/	-1	12	-1	0	-1
CC(=O)Nc1ccc(-c2ccnc3c2CC(C)(C(=O)Nc2ccc(Cl)cc2)O3)cc1 (stereo not given)	/	/	/	/	0	0
CCC(=O)OCCNc1cc(Sc2nc3ccccc3[nH]2)c2nonc2c1[N+](=O)[O-]	8	-16	109*	-10	2	0
CCCNC(=O)Nc1ccc2c(c1)N(C)C(=O)c1ccccc1S2	-4	7	34	-8	19	-1
Cc1nn(Cc2ccccc2)c2c1C(c1cccnc1)C(C#N)=C(N)O2 (stereo not given)	3	16	-23	-1	20	0
COCCn1c(SCC(=O)Nc2sc(C)c(C)c2C#N)nnc1C(C)C	0	-16	6	-1	21	0
CCOC(=O)c1c(C)[nH]c2ccc(O)cc12	0	-3	11	26*	-3	0
O=C1OC(c2ccc(F)cc2)=C/C1=C\c1ccc([N+](=O)[O-])o1	85*	-64	25	/	/	/
Cc1nc(C)c(C(=O)NCc2ccc(Cl)cc2)o1	-9	-24	54	-2	14	0
C=CCOC(=O)N1CCN(c2cccc(C(F)(F)F)c2)CC1	11	-3	81*	1	0	0
COc1ccccc1NC(=S)N/N=C1\CC(C)(C)Oc2ccc(O)cc21	15	0	6	-10	-2	2
FC(F)(F)c1cccc(Nc2cc(-c3ccccc3)nc3ncnn23)c1	/	-5	21	4	2	0
CCN(CC)CCCN(Cc1cc2cc3c(cc2[nH]c1=O)OCO3)C(=S)Nc1ccc(OC)cc1	3	-13	1	-1	-1	0
Cc1ccc(S(=O)(=O)c2c(N)n(Cc3ccco3)c3nc4ccccc4nc23)cc1	-13	61*	74*	2	7	1
COc1ccc(/C=C/C(=O)NC(=S)Nc2ccccc2C(=O)NC2CCCCC2)cc1	-9	-14	90*	28*	1	-1
COc1ccccc1N(CC(=O)N/N=C/c1c(O)ccc2ccccc12)S(C)(=O)=O	-5	-13	61	-4	6	0
CC(C)(C)OC(=O)N1CCC(CC2CC(c3cccc(Br)c3)=NO2)(C(=O)NCC2CCCCC2)CC1 (stereo not given)	/	/	/	1	/	/
O=C(N/N=C\c1ccc(F)cc1)c1csnn1	-9	-21	-33	12*	-4	-2
Nc1nn(S(=O)(=O)c2ccccc2)cc1-c1cccc([N+](=O)[O-])c1	-2	15	23	22*	0	0
Cc1cc(C)n2nc(S(=O)(=O)Nc3c(Cl)cccc3Cl)nc2n1	-14	-2	7	-3	-1	0
COc1ccc(N2CCC(CNS(=O)(=O)c3cccc(C(F)(F)F)c3)C2)cc1 (stereo not given)	8	-25	74*	0	1	0
COc1cccc(CNc2nc3cc(-c4ccc(C)cc4)sc3c(=O)n2C)c1OC	/	/	/	/	2	0
COCC(C)n1c(C)cc(C(=O)COC(=O)CN=C2NS(=O)(=O)c3ccccc32)c1C (stereo not given)	-9	-24	-23	10*	7	0
COC(=O)COc1ccc(/C=C2/SC(=O)N(CC(=O)N3CCCC3)C2=O)cc1Br	-5	-23	5	0	-1	1
O=[N+]([O-])c1cccc(C(=S)N2CCN(c3ccc(F)cc3)CC2)c1	30	15	8	0	1	-2
CC(=O)c1cc(C#N)c(SCc2ccccc2)nc1C	12	-9	63	15*	1	0
O=C1CC(c2ccccc2)CC(O)=C1C=Nc1ccc(Cl)cc1 (stereo not given)	-7	-13	83*	-1	1	0
CCN(CC)CCC(c1cc(OC)c(OC)c(OC)c1)c1c(OC)cc(OC)c2ccc(=O)oc12 (stereo not given)	/	-12	20	13*	0	-1
CCOc1ccc(CCNC(=O)c2cc([N+](=O)[O-])ccc2N2CCOCC2)cc1OCC	/	/	/	6	0	0

Screens from PubChem.
